# Measured values as given in ChEMBL document CHEMBL3585281, “Antibacterial Labdane Diterpenoids from Vitex vestita” (2015).
# Tests used:
# Assay type in all cases: functional
# [1] = tested on: Staphylococcus intermedius; experiment: Antibacterial activity against Staphylococcus intermedius N987 after 18 hrs by agar dilution method; details: N987, 18 h
# Method in brief: (§1)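 Agar-dilution MIC against Gram-positive strains. Compounds in DMSO, geometric dilutions giving final 100−0.75 mg/L in Mueller Hinton agar. Strains grown 18 h at 37 °C in trypticase soy broth, diluted in sterile water, spotted by Steers inoculator (about 1000 UFC/spot). Plates incubated 18 h at 37 °C; DMSO blank; ofloxacin positive control. MIC = lowest concentration with no visible growth.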
# [2] = tested on: Enterococcus durans; experiment: Antibacterial activity against Enterococcus durans CIP 104999 after 18 hrs by agar dilution method; details: CIP 104999, 18 h; method in brief: as §1
# [3] = tested on: Enterococcus casseliflavus; experiment: Antibacterial activity against Enterococcus casseliflavus N487 after 18 hrs by agar dilution method; details: N487, 18 h; method in brief: as §1
# [4] = tested on: Enterococcus faecium; experiment: Antibacterial activity against Enterococcus faecium N507 after 18 hrs by agar dilution method; details: N507, 18 h; method in brief: as §1
# [5] = tested on: Enterococcus faecalis; experiment: Antibacterial activity against Enterococcus faecalis N518 after 18 hrs by agar dilution method; details: N518, 18 h; method in brief: as §1
# [6] = tested on: Enterococcus faecium; experiment: Antibacterial activity against Enterococcus faecium CIP 103014 after 18 hrs by agar dilution method; details: CIP 103014, 18 h; method in brief: as §1
# [7] = tested on: Listeria innocua; experiment: Antibacterial activity against Listeria innocua E044 after 18 hrs by agar dilution method; details: E044, 18 h; method in brief: as §1
# [8] = tested on: Bacillus spizizenii; experiment: Antibacterial activity against Bacillus subtilis ATCC 6633 after 18 hrs by agar dilution method; details: ATCC 6633, 18 h; method in brief: as §1
# [9] = tested on: Listeria monocytogenes; experiment: Antibacterial activity against Listeria monocytogenes N851 after 18 hrs by agar dilution method; details: N851, 18 h; method in brief: as §1
# [10] = tested on: Enterococcus faecium; experiment: Antibacterial activity against Enterococcus faecium N490 after 18 hrs by agar dilution method; details: N490, 18 h; method in brief: as §1
# [11] = tested on: Staphylococcus saprophyticus; experiment: Antibacterial activity against Staphylococcus saprophyticus E260 after 18 hrs by agar dilution method; details: E260, 18 h; method in brief: as §1
# [12] = tested on: Corynebacterium striatum; experiment: Antibacterial activity against Corynebacterium striatum N840 after 18 hrs by agar dilution method; details: N840, 18 h; method in brief: as §1
# [13] = tested on: Bacillus cereus; experiment: Antibacterial activity against Bacillus cereus N349 after 18 hrs by agar dilution method; details: N349, 18 h; method in brief: as §1
# [14] = tested on: Bacillus cereus; experiment: Antibacterial activity against Bacillus cereus CIP 6624 after 18 hrs by agar dilution method; details: CIP 6624, 18 h; method in brief: as §1
# [15] = tested on: Enterococcus casseliflavus; experiment: Antibacterial activity against Enterococcus casseliflavus CIP 103018 after 18 hrs by agar dilution method; details: CIP 103018, 18 h; method in brief: as §1
# [16] = tested on: Enterococcus faecium; experiment: Antibacterial activity against Enterococcus faecium N733 after 18 hrs by agar dilution method; details: N733, 18 h; method in brief: as §1
# [17] = tested on: Staphylococcus aureus; experiment: Antibacterial activity against Staphylococcus aureus CIP 5710 after 18 hrs by agar dilution method; details: CIP 5710, 18 h; method in brief: as §1
# [18] = tested on: Staphylococcus aureus; experiment: Antibacterial activity against Staphylococcus aureus CIP 53156 after 18 hrs by agar dilution method; details: CIP 53156, 18 h; method in brief: as §1
# [19] = tested on: Bacillus cereus; experiment: Antibacterial activity against Bacillus cereus N258 after 18 hrs by agar dilution method; details: N258, 18 h; method in brief: as §1
# [20] = tested on: Staphylococcus aureus; experiment: Antibacterial activity against Staphylococcus aureus CIP 7625 after 18 hrs by agar dilution method; details: CIP 7625, 18 h; method in brief: as §1
# [21] = tested on: Enterococcus faecium; experiment: Antibacterial activity against Enterococcus faecium CIP 107387 after 18 hrs by agar dilution method; details: CIP 107387, 18 h; method in brief: as §1
# [22] = tested on: Staphylococcus aureus; experiment: Antibacterial activity against Staphylococcus aureus CIP 53154 after 18 hrs by agar dilution method; details: CIP 53154, 18 h; method in brief: as §1
# [23] = tested on: Enterococcus faecalis; experiment: Antibacterial activity against Enterococcus faecalis CIP 104676 after 18 hrs by agar dilution method; details: CIP 104676, 18 h; method in brief: as §1
# [24] = tested on: Staphylococcus aureus; experiment: Antibacterial activity against Staphylococcus aureus CRBIP 2121 after 18 hrs by agar dilution method; details: CRBIP 2121, 18 h; method in brief: as §1
# [25] = tested on: Staphylococcus aureus; experiment: Antibacterial activity against Staphylococcus aureus ATCC 9144 oxford after 18 hrs by agar dilution method; method in brief: as §1
# [26] = tested on: Enterococcus faecium; experiment: Antibacterial activity against Enterococcus faecium N823 after 18 hrs by agar dilution method; details: N823, 18 h; method in brief: as §1
# [27] = tested on: Enterococcus gallinarum; experiment: Antibacterial activity against Enterococcus gallinarum N492 after 18 hrs by agar dilution method; details: N492, 18 h; method in brief: as §1
# [28] = tested on: Listeria monocytogenes; experiment: Antibacterial activity against Listeria monocytogenes N783 after 18 hrs by agar dilution method; details: N783, 18 h; method in brief: as §1
# [29] = tested on: Enterococcus avium; experiment: Antibacterial activity against Enterococcus avium CIP 104053 after 18 hrs by agar dilution method; details: CIP 104053, 18 h; method in brief: as §1
# [30] = tested on: Enterococcus gallinarum; experiment: Antibacterial activity against Enterococcus gallinarum CIP 105985 after 18 hrs by agar dilution method; details: CIP 105985, 18 h; method in brief: as §1
# [31] = tested on: Streptococcus agalactiae; experiment: Antibacterial activity against Streptococcus agalactiae CIP 103227 after 18 hrs by agar dilution method; details: ATCC 13813, 18 h; method in brief: as §1
# [32] = tested on: Enterococcus faecalis; experiment: Antibacterial activity against Enterococcus faecalis N491 after 18 hrs by agar dilution method; details: N491, 18 h; method in brief: as §1
# [33] = tested on: Staphylococcus epidermidis; experiment: Antibacterial activity against Staphylococcus epidermidis CIP 53124 after 18 hrs by agar dilution method; details: CIP 53124, 18 h; method in brief: as §1
# [34] = tested on: Mammaliicoccus sciuri; experiment: Antibacterial activity against Staphylococcus sciuri N993 after 18 hrs by agar dilution method; details: N993, 18 h; method in brief: as §1
# [35] = tested on: Staphylococcus haemolyticus; experiment: Antibacterial activity against Staphylococcus haemolyticus CIP 8156 after 18 hrs by agar dilution method; details: CIP 8156, 18 h; method in brief: as §1
# [36] = tested on: Staphylococcus aureus; experiment: Antibacterial activity against Staphylococcus aureus CIP 483 after 18 hrs by agar dilution method; details: CIP 483, 18 h; method in brief: as §1
# [37] = tested on: Enterococcus faecalis; experiment: Antibacterial activity against Enterococcus faecalis N520 after 18 hrs by agar dilution method; details: N520, 18 h; method in brief: as §1
# [38] = tested on: Enterococcus hirae; experiment: Antibacterial activity against Enterococcus hirae CIP 5855 after 18 hrs by agar dilution method; details: CIP 5855, 18 h; method in brief: as §1
# [39] = tested on: Enterococcus gallinarum; experiment: Antibacterial activity against Enterococcus gallinarum N489 after 18 hrs by agar dilution method; details: N489, 18 h; method in brief: as §1
# [40] = tested on: Staphylococcus saprophyticus; experiment: Antibacterial activity against Staphylococcus saprophyticus CIP 76125 after 18 hrs by agar dilution method; details: CIP 76125, 18 h; method in brief: as §1
# [41] = tested on: Bacillus cereus; experiment: Antibacterial activity against Bacillus cereus N190 after 18 hrs by agar dilution method; details: N190, 18 h; method in brief: as §1
# [42] = tested on: Staphylococcus lugdunensis; experiment: Antibacterial activity against Staphylococcus lugdunensis ATCC 43809 after 18 hrs by agar dilution method; details: ATCC 43809, 18 h; method in brief: as §1
# [43] = tested on: Listeria monocytogenes; experiment: Antibacterial activity against Listeria monocytogenes CIP 103575 after 18 hrs by agar dilution method; details: CIP 103575, 18 h; method in brief: as §1
# [44] = tested on: Listeria monocytogenes; experiment: Antibacterial activity against Listeria monocytogenes N836 after 18 hrs by agar dilution method; details: N836, 18 h; method in brief: as §1
# [45] = tested on: Enterococcus faecalis; experiment: Antibacterial activity against Enterococcus faecalis CIP 103214 after 18 hrs by agar dilution method; details: CIP 103214, 18 h; method in brief: as §1
# [46] = tested on: Staphylococcus aureus; experiment: Antibacterial activity against Staphylococcus aureus ATCC 25923 after 18 hrs by agar dilution method; details: ATCC 25923, 18 h; method in brief: as §1
structure (smiles),measurement,setting,value
O=C(N[C@H](CO)[C@H](O)c1ccc([N+](=O)[O-])cc1)C(Cl)Cl [CHLORAMPHENICOL],MIC,[1],25 µM
same,MIC,[2],12 µM
same,MIC,[3],25 µM
same,MIC,[4],25 µM
same,MIC,[5],25 µM
same,MIC,[6],25 µM
same,MIC,[7],12 µM
same,MIC,[8],12 µM
same,MIC,[9],25 µM
same,MIC,[10],12 µM
same,MIC,[11],25 µM
same,MIC,[12],50 µM
same,MIC,[13],6 µM
same,MIC,[14],6 µM
same,MIC,[15],25 µM
same,MIC,[16],12 µM
same,MIC,[17],12 µM
same,MIC,[18],12 µM
same,MIC,[19],6 µM
same,MIC,[20],25 µM
same,MIC,[21],12 µM
same,MIC,[22],12 µM
same,MIC,[23],200 µM
same,MIC,[24],12 µM
same,MIC,[25],12 µM
same,MIC,[26],25 µM
same,MIC,[27],25 µM
same,MIC,[28],12 µM
same,MIC,[29],12 µM
same,MIC,[30],12 µM
same,MIC,[31],3 µM
same,MIC,[32],12 µM
same,MIC,[33],6 µM
same,MIC,[34],12 µM
same,MIC,[35],6 µM
same,MIC,[36],12 µM
same,MIC,[37],200 µM
same,MIC,[38],12 µM
same,MIC,[39],12 µM
same,MIC,[40],25 µM
same,MIC,[41],6 µM
same,MIC,[42],12 µM
same,MIC,[43],25 µM
same,MIC,[44],12 µM
same,MIC,[45],25 µM
same,MIC,[46],25 µM
